From ChEMBL document CHEMBL3774373, “Activity and Predicted Nephrotoxicity of Synthetic Antibiotics Based on Polymyxin B” (J Med Chem, 2016)
Converted amounts (≈) assume the structure as drawn. Numbered stars: 1 amine (or outer) side, 2 acyl side, 3 side chain; on linkers, the order of the positions; unused ones are H or OH. Bridge positions count the residues as written; N and C are the ends. Square brackets hold non-standard residues; d marks the D form. Peptide text beside a SMILES is read from it. * marks the point of attachment. X1 = c1ccc(-c2ccc(N*)cc2)cc1; NH(2-ClPh) = Clc1ccccc1N*; Octanoyl = CCCCCCCC(=O)*; Dab = NCC[C@H](N)C(=O)O; CO = O=C([*:1])[*:2]

Tests used:
[1] = system: Klebsiella pneumoniae; experiment: Antibacterial activity against Klebsiella pneumoniae ATCC BAA-2146 expressing NDM-1 after 18 hrs by 2 fold serial dilution method; format: functional; settings: ATCC BAA-2146, 18 h
Method in brief: (§1)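 Overnight cultures at 37 °C in nutrient or Mueller Hinton broth with shaking were diluted 50-fold in MHB and grown 1.5–3 h to mid-log phase. The inoculum was 5×10^5 CFU/mL in MHB. Compounds were 2-fold serially diluted, final 32 to 0.015 μg/mL. After 18 h at 37 °C, the MIC was read visually as the lowest concentration with no visible growth.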

[2] = system: Klebsiella pneumoniae; experiment: Antibacterial activity against Klebsiella pneumoniae ATCC 13883 after 18 hrs by 2 fold serial dilution method; format: functional; settings: ATCC 13883, 18 h
Method in brief: (§2)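 Overnight cultures in nutrient or Mueller Hinton broth at 37 °C with shaking, diluted 50-fold into fresh MHB and grown 1.5–3 h to mid-log. Inoculum 5×10^5 CFU/mL in 2-fold serial dilutions, final range 32 to 0.015 μg/mL. MIC read visually after 18 h at 37 °C as the lowest concentration with no visible growth.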

[3] = system: Pseudomonas aeruginosa; experiment: Antibacterial activity against clinical isolate polymyxin resistant Pseudomonas aeruginosa FADDI-PA070 after 18 hrs by 2 fold serial dilution method; format: functional; settings: FADDI-PA070, 18 h
Method in brief: (§3)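 Polymyxin-resistant clinical isolates were grown overnight at 37 °C in NB or MHB with shaking, diluted 50-fold in MHB and grown 1.5–3 h to mid-log phase. The inoculum was 5×10^5 CFU/mL. Compounds were 2-fold broth serial dilutions, final 32 to 0.015 μg/mL; the polymyxin controls ran 128–0.06 μg/mL. The MIC was the lowest concentration with no visible growth after 18 h at 37 °C.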

[4] = system: Acinetobacter baumannii; experiment: Antibacterial activity against clinical isolate carbapenem and polymyxin resistant Acinetobacter baumannii Ptyela 100734512:2 after 18 hrs by 2 fold serial dilution method; format: functional; settings: Ptyela 100734512:2, 18 h; method in brief: as §3
[5] = system: Klebsiella pneumoniae; experiment: Antibacterial activity against clinical isolate carbapenem and polymyxin resistant Klebsiella pneumoniae Koprana 100650661:1 after 18 hrs by 2 fold serial dilution method; format: functional; settings: Koprana 100650661:1, 18 h; method in brief: as §3
[6] = (§4) Cytotoxicity against human HepG2 cells after 24 hrs by resazurin assay; format: cell-based; settings: HepG2 cells
[7] = system: Pseudomonas aeruginosa; experiment: Antibacterial activity against Pseudomonas aeruginosa after 24 hrs by macrobroth dilution method; format: functional
[8] = system: Escherichia coli; experiment: Antibacterial activity against Escherichia coli after 24 hrs by macrobroth dilution method; format: functional
[9] = system: Pseudomonas aeruginosa; experiment: Antibacterial activity against Pseudomonas aeruginosa ATCC 27853 after 18 hrs by 2 fold serial dilution method; format: functional; settings: ATCC 27853, 18 h; method in brief: as §2
[10] = system: Escherichia coli; experiment: Antibacterial activity against Escherichia coli ATCC 25922 after 18 hrs by 2 fold serial dilution method; format: functional; settings: ATCC 25922, 18 h; method in brief: as §2
[11] = system: Acinetobacter baumannii; experiment: Antibacterial activity against Acinetobacter baumannii ATCC 19606 after 18 hrs by 2 fold serial dilution method; format: functional; settings: ATCC 19606, 18 h; method in brief: as §2
[12] = system: Staphylococcus aureus; experiment: microbe, parasite or virus in culture; settings: ATCC 25923, 18 h
[13] = system: Klebsiella pneumoniae; experiment: Antibacterial activity against multidrug resistant Klebsiella pneumoniae ATCC 700603 after 18 hrs by 2 fold serial dilution method; format: functional; settings: Klebsiella pneumoniae, 700603, 18 h; method in brief: as §1
[14] = system: Staphylococcus aureus; experiment: Antibacterial activity against Staphylococcus aureus after 24 hrs by macrobroth dilution method; format: functional
[15] = system: Pseudomonas aeruginosa; experiment: Antibacterial activity against clinical isolate polymyxin resistant Pseudomonas aeruginosa PA9704 after 18 hrs by 2 fold serial dilution method; format: functional; settings: PA9704, 18 h; method in brief: as §3
[16] = system: Klebsiella pneumoniae; experiment: Antibacterial activity against clinical isolate carbapenem and polymyxin resistant Klebsiella pneumoniae 138-16357-20362 after 18 hrs by 2 fold serial dilution method; format: functional; settings: 138-16357-20362, 18 h; method in brief: as §3
[17] = system: Pseudomonas aeruginosa; experiment: Antibacterial activity against Pseudomonas aeruginosa after 16 to 20 hrs by 2 fold broth microdilution method; format: functional
[18] = system: Klebsiella pneumoniae; experiment: Antibacterial activity against Klebsiella pneumoniae after 16 to 20 hrs by 2 fold broth microdilution method; format: functional
[19] = system: Escherichia coli; experiment: Antibacterial activity against Escherichia coli after 16 to 20 hrs by 2 fold broth microdilution method; format: functional
[20] = system: Acinetobacter baumannii; experiment: Antibacterial activity against Acinetobacter baumannii after 16 to 20 hrs by 2 fold broth microdilution method; format: functional
[21] = (§5) Cytotoxicity against HEK293 cells after 24 hrs by resazurin assay; format: cell-based; settings: human, HEK293 cells
[22] = Cytotoxicity against HK2 cells assessed as LDH release by Western blot analysis; format: cell-based, HK-2; settings: human
[23] = system: Escherichia coli; experiment: Antibacterial activity against Escherichia coli ATCC 26 after 18 hrs by 2 fold serial dilution method; format: functional; settings: ATCC 26, 18 h; method in brief: as §1
[24] = Cytotoxicity against HK2 cells assessed as GGT release by Western blot analysis; format: cell-based, HK-2; settings: human
[25] = system: HEK293; experiment: as §5; format: cell-based; settings: human, hek293, 24 h
[26] = system: HepG2; experiment: as §4; format: cell-based; settings: hepg2, 24 h
[27] = primary human renal proximal tubule epithelial cells, read-out: CC50

Compound	MIC [1]	MIC [2]	MIC [3]	MIC [4]	MIC [5]	CC50 at 24 h [6]	MIC [9]	MIC [10]	MIC [11]	MIC [12]	MIC [13]	MIC [15]	MIC [16]	also measured
CCCCCCCC(=O)N[C@@H](CCN)C(=O)N[C@H](C(=O)N[C@@H](CCN)C(=O)N[C@H]1CCNC(=O)[C@H]([C@@H](C)O)NC(=O)[C@H](CCNC(=O)[C@@H](N)CCCNC(=N)N)NC(=O)[C@H](CCN)NC(=O)[C@H](CC(C)C)NC(=O)[C@@H](Cc2ccccc2)NC(=O)[C@H](CCN)NC1=O)[C@@H](C)O (Octanoyl-[Dab]T[Dab][Dab][Dab][dF]L[Dab][Dab](Arg)T; lactam 4-C)	8 µg/mL (≈ 5.95 µM)	32 µg/mL (≈ 23.8 µM)	> 32 µg/mL	> 32 µg/mL	> 32 µg/mL	> 300 µM	32 µg/mL (≈ 23.8 µM)	32 µg/mL (≈ 23.8 µM)	16 µg/mL (≈ 11.9 µM)	> 32 µg/mL	8 µg/mL (≈ 5.95 µM)	> 32 µg/mL	> 32 µg/mL	MIC [7]: 0.03 µg/mL (≈ 0.0223 µM); MIC [8]: 0.16 µg/mL (≈ 0.119 µM); MIC [14]: 2 µg/mL (≈ 1.49 µM)
CC(C)C[C@@H]1NC(=O)[C@@H](Cc2ccccc2)NC(=O)[C@H](CCN)NC(=O)[C@@H](NC(=O)[C@H](CCN)NC(=O)[C@@H](NC(=O)[C@H](CCN)NC(=O)Nc2ccccc2Cl)[C@@H](C)O)CCNC(=O)[C@H]([C@@H](C)O)NC(=O)[C@H](CCN)NC(=O)[C@H](CCN)NC1=O ({NH(2-ClPh)-CO}-[Dab]T[Dab][Dab][Dab][dF]L[Dab][Dab]T; lactam 4-C)	4 µg/mL (≈ 3.29 µM)	2 µg/mL (≈ 1.64 µM)	> 32 µg/mL	> 32 µg/mL	> 32 µg/mL	> 300 µM	0.5 µg/mL (≈ 0.411 µM)	1 µg/mL (≈ 0.822 µM)	1 µg/mL (≈ 0.822 µM)	> 32 µg/mL	2 µg/mL (≈ 1.64 µM)	> 32 µg/mL	> 32 µg/mL	MIC90 [17]: 2 µg/mL (≈ 1.64 µM); MIC90 [18]: 4 µg/mL (≈ 3.29 µM); MIC90 [19]: 2 µg/mL (≈ 1.64 µM); MIC90 [20]: 4 µg/mL (≈ 3.29 µM)
CC(C)C[C@@H]1NC(=O)[C@@H](Cc2ccccc2)NC(=O)[C@H](CCN)NC(=O)[C@@H](NC(=O)[C@H](CCN)NC(=O)[C@@H](NC(=O)[C@H](CCN)NC(=O)Nc2ccc(-c3ccccc3)cc2)[C@@H](C)O)CCNC(=O)[C@H]([C@@H](C)O)NC(=O)[C@H](CCN)NC(=O)[C@H](CCN)NC1=O ({X1-CO}-[Dab]T[Dab][Dab][Dab][dF]L[Dab][Dab]T; lactam 4-C)	1 µg/mL (≈ 0.795 µM)	2 µg/mL (≈ 1.59 µM)	16 µg/mL (≈ 12.7 µM)	16 µg/mL (≈ 12.7 µM)	16 µg/mL (≈ 12.7 µM)	316 µM	1 µg/mL (≈ 0.795 µM)	2 µg/mL (≈ 1.59 µM)	1 µg/mL (≈ 0.795 µM)	32 µg/mL (≈ 25.4 µM)	2 µg/mL (≈ 1.59 µM)	8 µg/mL (≈ 6.36 µM)	> 32 µg/mL	CC50 at 24 h [21]: > 300 µM; CC50 [22, 27]: > 128 µg/mL; MIC [23]: 2.5 µg/mL (≈ 1.99 µM); CC50 [24, 27]: > 128 µg/mL
GENTAMICIN														CC50 [25]: > 300 µM; CC50 ([22]; hk-2): 33 µg/mL; CC50 [26]: > 300 µM; CC50 ([24]; hk-2): 33 µg/mL
